3 compounds from ChEMBL document CHEMBL4038302, “Fibroblast Activation Protein α Activated Tripeptide Bufadienolide Antitumor Prodrug with Reduced Cardiotoxicity” (J Med Chem, 2017) can be followed below.

SMILES strings stand for the structures. Activity calls are given as the source filed them. No cut-off for these calls is given here.

In one data set the test system is MDA-MB-435. Nature of the data set: Antiproliferative activity against wild type human MDA-MB-435 cells expressing FAP-alpha incubated for 48 hrs by MTT assay. The settings on record: MDA-MB-435, 48 h. It counts as functional, cell-based. In short, it runs like this: (§1)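 Cells grown in DMEM with 10% FBS and 1% penicillin-streptomycin at 37 °C, 5% CO2; 10% heat-inactivated FBS used during cytotoxicity testing to exclude serum FAP activity. Viability read by MTT; IC50 as mean ± SEM of at least three independent experiments. Transfected lines were made from MDA-MB-231 with human FAPα plasmid or empty pCMV6-Entry vector and checked by Western blot at 48 h.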
(Tetrazolium assays rely on reduction of a dye to a coloured formazan, in cell work by metabolically active cells.)

Data set [1] relates to MDA-MB-231. In words: Antiproliferative activity against human MDA-MB-231 cells transfected with pCMV6 incubated for 48 hrs by MTT assay. It counts as functional, cell-based. The conditions noted are these: MDA-MB-231, 48 h. In short, it runs like this:
as §1

In data set [2] the test system is MDA-MB-231. Nature of the data set: Antiproliferative activity against human MDA-MB-231 cells assessed as decrease in cell viability at 62.5 to 500 nmol/L after 72 hrs by MTT assay. It counts as functional, cell-based.
The subject of the next data set is MCF7. In words: Antiproliferative activity against FAP-alpha deficient human MCF7 cells incubated for 48 hrs by MTT assay. It counts as functional, cell-based. The settings on record: MCF7, 48 h. An outline of the steps:
as §1

The test system of data set [3] is MDA-MB-231. In words: Antiproliferative activity against FAP-alpha deficient human MDA-MB-231 cells incubated for 48 hrs by MTT assay. The data set is classed as functional, cell-based. The settings on record: MDA-MB-231, 48 h. In short, it runs like this: as §1
A short description of data set [4]: Cytotoxicity in BMSC (unknown origin) assessed as cell viability at 1000 nmol/L after 72 hrs by MTT assay. The settings on record: unidentified, 1 µM. It counts as cell-based.
In data set [5] the test system is MDA-MB-231. Nature of the data set: Antiproliferative activity against human MDA-MB-231 cells transfected with human FAP-alpha incubated for 48 hrs by MTT assay. The conditions noted are these: MDA-MB-231, 48 h. The data set is classed as functional, cell-based. In short, it runs like this:
as §1

Data set [6] addresses T1, Prolyl endopeptidase FAP (Homo sapiens, UniProt Q12884).
T1 sequence (Q12884 whole entry): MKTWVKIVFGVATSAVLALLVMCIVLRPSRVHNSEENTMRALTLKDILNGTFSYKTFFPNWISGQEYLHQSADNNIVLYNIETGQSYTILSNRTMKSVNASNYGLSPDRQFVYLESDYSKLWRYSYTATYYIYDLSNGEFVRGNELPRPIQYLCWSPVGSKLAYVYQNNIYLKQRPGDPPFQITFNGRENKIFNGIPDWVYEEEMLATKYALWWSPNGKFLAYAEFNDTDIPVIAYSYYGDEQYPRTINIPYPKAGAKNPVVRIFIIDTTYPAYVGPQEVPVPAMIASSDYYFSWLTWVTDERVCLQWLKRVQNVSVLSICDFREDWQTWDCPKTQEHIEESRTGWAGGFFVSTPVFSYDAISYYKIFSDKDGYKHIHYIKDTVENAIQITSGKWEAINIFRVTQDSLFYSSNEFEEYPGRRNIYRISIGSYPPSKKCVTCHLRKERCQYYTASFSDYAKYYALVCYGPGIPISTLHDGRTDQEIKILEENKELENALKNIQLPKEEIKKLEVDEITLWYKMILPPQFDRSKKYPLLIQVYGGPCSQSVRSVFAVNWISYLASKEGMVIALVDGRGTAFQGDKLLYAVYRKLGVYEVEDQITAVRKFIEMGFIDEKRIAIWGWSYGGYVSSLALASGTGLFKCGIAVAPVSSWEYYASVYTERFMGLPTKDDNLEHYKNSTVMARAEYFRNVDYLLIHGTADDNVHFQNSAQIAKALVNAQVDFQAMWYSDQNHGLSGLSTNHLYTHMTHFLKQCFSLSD
In words: Prodrug activation assessed as recombinant human FAP-alpha mediated (S)-((3S,5R,8R,9S,10S,11S,13R,14S,17R)-11,14-dihydroxy-10,13-dimethyl-12-oxo-17-(2-oxo-2H-pyran-5-yl)hexadecahydro-1H-cyclopenta[a]phenanthren-3-yl) 2-aminopropanoate formation […] after 90 mins by UPLC-MS/MS analysis. The settings on record: 1.5 h. In short, it runs like this: (§2)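 Prodrug at 0.625–40 μmol/L incubated with rhFAPα at 0.45 μg/mL and internal standard in 0.2 mL PBS, pH 7.4, at 37 °C for 90 min. Quenched with MeCN and spun at 18 000g for 15 min; product measured by UPLC-MS/MS. S50 and Vmax fitted with an allosteric sigmoidal model; CLint = Vmax/S50. Three independent experiments.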

The target in data set [7] is T1, Prolyl endopeptidase FAP. Nature of the data set: Prodrug activation assessed as recombinant human FAP-alpha mediated (S)-((3S,5R,8R,9S,10S,11S,13R,14S,17R)-11,14-dihydroxy-10,13-dimethyl-12-oxo-17-(2-oxo-2H-pyran-5-yl)hexadecahydro-1H-cyclopenta[a]phenanthren-3-yl) 2-amino-3-methylbutanoate formation […] after 90 mins by UPLC-MS/MS analysis. The conditions noted are these: 1.5 h. An outline of the steps: as §2

`C[C@]12CC[C@H](OC(=O)[C@@H](N)Cc3c[nH]c4ccccc34)C[C@H]1CC[C@@H]1[C@@H]2[C@H](O)C(=O)[C@]2(C)[C@@H](c3ccc(=O)oc3)CC[C@]12O`: the IC50 (usually the concentration that gives 50% inhibition) was determined as 10 nM in the data set on MDA-MB-435; 5.19 nM with MDA-MB-231 [1]; 1.06 nM with MCF7; 4.81 nM with MDA-MB-231 [3]; 7.19 nM in the data set on MDA-MB-231 [5]. Moreover, the outcome in the data set on MDA-MB-231 [2] was Active. The Activity entry in data set [4] was “Non-Toxic”.

Turning to `C[C@H](NC(=O)[C@@H]1CCCN1C(=O)CNC(=O)OCc1ccccc1)C(=O)O[C@H]1CC[C@@]2(C)[C@H](CC[C@@H]3[C@@H]2[C@H](O)C(=O)[C@]2(C)[C@@H](c4ccc(=O)oc4)CC[C@]32O)C1`, the CL at Prolyl endopeptidase FAP [6] was 23240 µL/min/mg.

On to `CC(C)[C@H](NC(=O)[C@@H]1CCCN1C(=O)CNC(=O)OCc1ccccc1)C(=O)O[C@H]1CC[C@@]2(C)[C@H](CC[C@@H]3[C@@H]2[C@H](O)C(=O)[C@]2(C)[C@@H](c4ccc(=O)oc4)CC[C@]32O)C1`, for which, on Prolyl endopeptidase FAP [7], the CL worked out at 1270 µL/min/mg.
